Assay results: ChEMBL document CHEMBL5705905, “Pharmacological targeting of kinases MST1 and MST2 augments tissue repair and regeneration” (Sci Transl Med, 2016)
Calls of active or inactive are those of the source. The rule behind the calls is not given here.

Key:
[1] = target: Hormonally up-regulated neu tumor-associated kinase (Homo sapiens) (UniProt P57058); experiment: Inhibition of HUNK (unknown origin) assessed as remaining activity at 1 uM by Kinome scan method relative to control
[2] = target: Eukaryotic translation initiation factor 2-alpha kinase 1 (Homo sapiens) (UniProt Q9BQI3); experiment: Inhibition of EIF2AK1 (unknown origin) assessed as remaining activity at 1 uM by Kinome scan method relative to control
Sequence of Eukaryotic translation initiation factor 2-alpha kinase 1 (Homo sapiens) (Q9BQI3 whole entry): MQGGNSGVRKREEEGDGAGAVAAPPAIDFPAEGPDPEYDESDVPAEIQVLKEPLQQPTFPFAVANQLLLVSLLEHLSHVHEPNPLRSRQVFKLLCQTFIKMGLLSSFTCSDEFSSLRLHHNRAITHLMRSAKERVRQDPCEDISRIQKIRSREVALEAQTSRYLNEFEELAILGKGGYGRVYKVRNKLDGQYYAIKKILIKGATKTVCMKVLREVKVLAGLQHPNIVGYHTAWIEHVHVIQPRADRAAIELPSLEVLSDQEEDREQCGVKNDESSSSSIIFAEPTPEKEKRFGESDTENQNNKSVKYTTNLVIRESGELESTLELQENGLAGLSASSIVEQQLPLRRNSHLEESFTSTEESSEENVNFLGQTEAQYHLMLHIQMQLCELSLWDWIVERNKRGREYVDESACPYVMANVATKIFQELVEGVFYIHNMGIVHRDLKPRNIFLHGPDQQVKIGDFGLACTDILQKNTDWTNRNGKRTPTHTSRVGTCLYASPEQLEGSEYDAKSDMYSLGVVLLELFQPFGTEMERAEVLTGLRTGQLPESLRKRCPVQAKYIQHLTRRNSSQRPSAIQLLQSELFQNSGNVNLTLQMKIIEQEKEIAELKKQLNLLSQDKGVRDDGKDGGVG

[3] = target: Misshapen-like kinase 1 (Homo sapiens) (UniProt Q8N4C8); experiment: Inhibition of MINK (unknown origin) assessed as remaining activity at 1 uM by Kinome scan method relative to control
[4] = target: MAP/microtubule affinity-regulating kinase 4 (Homo sapiens) (UniProt Q96L34); experiment: Inhibition of MARK4 (unknown origin) assessed as remaining activity at 1 uM by Kinome scan method relative to control
[5] = target: Atypical kinase COQ8B, mitochondrial (Homo sapiens) (UniProt Q96D53); experiment: Inhibition of ADCK4 (unknown origin) assessed as remaining activity at 1 uM by Kinome scan method relative to control
Sequence of Atypical kinase COQ8B, mitochondrial (Homo sapiens) (Q96D53 whole entry): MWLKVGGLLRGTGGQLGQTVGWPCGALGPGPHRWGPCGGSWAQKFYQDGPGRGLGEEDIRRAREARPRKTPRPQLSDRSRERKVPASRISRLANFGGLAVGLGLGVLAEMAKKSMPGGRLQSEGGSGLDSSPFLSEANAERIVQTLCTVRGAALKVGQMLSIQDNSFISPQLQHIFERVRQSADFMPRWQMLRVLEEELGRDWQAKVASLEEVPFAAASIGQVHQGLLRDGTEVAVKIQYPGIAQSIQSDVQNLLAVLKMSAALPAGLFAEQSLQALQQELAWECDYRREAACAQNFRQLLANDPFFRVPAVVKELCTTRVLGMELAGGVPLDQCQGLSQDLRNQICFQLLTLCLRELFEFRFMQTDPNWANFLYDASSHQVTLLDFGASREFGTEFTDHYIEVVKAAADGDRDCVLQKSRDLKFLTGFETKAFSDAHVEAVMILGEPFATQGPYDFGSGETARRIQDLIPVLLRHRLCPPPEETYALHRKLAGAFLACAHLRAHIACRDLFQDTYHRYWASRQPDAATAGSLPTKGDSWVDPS
Method in brief: (§1)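 Active-site-dependent competition-binding (KINOMEscan) panel of 468 kinases, test compound at 1 μM (from a 10 mM DMSO stock). Read-out is ctrl% = (test signal − positive control signal)/(negative control signal − positive control signal) × 100. DMSO is the negative control (100%) and a control compound is the positive control (0%). Lower ctrl% means tighter binding.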

[6] = Acute toxicity in wild-type mouse assessed as cell proliferation in colon at 3 mg/kg,ip administrated daily for 7 days by Ki67 staining; type: organism-based; conditions: in vivo, 168 h, time 7 day
Method in brief: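 Wild-type mice received vehicle or 3 mg/kg i.p. daily for 7 days. Ki67 staining of sections from various tissues with quantification of positive cells, n = 6; means ± SD, Student's t test. Daily weights, physical activity and serum chemistry were also monitored.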

[7] = target: Cyclin-dependent kinase 13 (Homo sapiens) (UniProt Q14004); experiment: Inhibition of CDC2L5 (unknown origin) assessed as remaining activity at 1 uM by Kinome scan method relative to control
Method in brief: (§2)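 Active-site-dependent competition-binding profiling (KINOMEscan) at 1 μM against a 468-kinase panel; compound supplied from a 10 mM DMSO stock. Read-out is ctrl% = (test signal − positive control signal)/(negative control signal − positive control signal) × 100. DMSO is the negative control (100%) and a control compound the positive control (0%). Lower ctrl% means tighter binding.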

[8] = target: Serine/threonine-protein kinase 26 (Homo sapiens, UniProt Q9P289); experiment: Inhibition of MST4 (unknown origin) in presence of ATP by enzymatic assay
[9] = target: Ribosomal protein S6 kinase alpha-4 (Homo sapiens) (UniProt O75676); experiment: Inhibition of C-terminal kinase domain RPS6KA4 (unknown origin) assessed as remaining activity at 1 uM by Kinome scan method relative to control; method in brief: as §1
[10] = target: Mitogen-activated protein kinase kinase kinase 11 (Homo sapiens) (UniProt Q16584); experiment: Inhibition of MLK3 (unknown origin) assessed as remaining activity at 1 uM by Kinome scan method relative to control
[11] = target: LIM domain kinase 2 (Homo sapiens) (UniProt P53671); experiment: Inhibition of LIMK2 (unknown origin) assessed as remaining activity at 1 uM by Kinome scan method relative to control
Sequence of LIM domain kinase 2 (Homo sapiens) (P53671 whole entry, looked up, the tested form may be a part): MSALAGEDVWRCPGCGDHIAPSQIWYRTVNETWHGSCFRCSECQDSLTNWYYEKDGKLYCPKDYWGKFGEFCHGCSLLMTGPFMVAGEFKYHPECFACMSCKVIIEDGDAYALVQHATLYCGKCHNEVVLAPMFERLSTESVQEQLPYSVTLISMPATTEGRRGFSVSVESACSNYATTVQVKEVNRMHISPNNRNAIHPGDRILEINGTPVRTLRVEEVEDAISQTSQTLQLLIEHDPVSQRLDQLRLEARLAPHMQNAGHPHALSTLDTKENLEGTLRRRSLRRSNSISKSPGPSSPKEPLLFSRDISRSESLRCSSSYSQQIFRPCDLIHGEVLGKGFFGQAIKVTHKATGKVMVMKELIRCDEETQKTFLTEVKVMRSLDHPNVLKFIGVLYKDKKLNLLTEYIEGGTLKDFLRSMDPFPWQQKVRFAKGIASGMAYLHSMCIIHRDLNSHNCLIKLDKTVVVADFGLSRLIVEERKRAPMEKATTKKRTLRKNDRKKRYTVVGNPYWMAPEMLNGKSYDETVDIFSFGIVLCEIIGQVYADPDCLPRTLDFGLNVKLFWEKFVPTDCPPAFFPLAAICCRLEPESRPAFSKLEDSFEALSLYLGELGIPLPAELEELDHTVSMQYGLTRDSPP

[12] = target: Cyclin-dependent kinase-like 2 (Homo sapiens) (UniProt Q92772); experiment: Inhibition of CDKL2 (unknown origin) assessed as remaining activity at 1 uM by Kinome scan method relative to control; method in brief: as §2
[13] = target: Mitogen-activated protein kinase kinase kinase kinase 4 (Homo sapiens) (UniProt O95819); experiment: Inhibition of MAP4K4 (unknown origin) assessed as remaining activity at 1 uM by Kinome scan method relative to control
Sequence of Mitogen-activated protein kinase kinase kinase kinase 4 (Homo sapiens) (O95819 2-1239 limits assumed): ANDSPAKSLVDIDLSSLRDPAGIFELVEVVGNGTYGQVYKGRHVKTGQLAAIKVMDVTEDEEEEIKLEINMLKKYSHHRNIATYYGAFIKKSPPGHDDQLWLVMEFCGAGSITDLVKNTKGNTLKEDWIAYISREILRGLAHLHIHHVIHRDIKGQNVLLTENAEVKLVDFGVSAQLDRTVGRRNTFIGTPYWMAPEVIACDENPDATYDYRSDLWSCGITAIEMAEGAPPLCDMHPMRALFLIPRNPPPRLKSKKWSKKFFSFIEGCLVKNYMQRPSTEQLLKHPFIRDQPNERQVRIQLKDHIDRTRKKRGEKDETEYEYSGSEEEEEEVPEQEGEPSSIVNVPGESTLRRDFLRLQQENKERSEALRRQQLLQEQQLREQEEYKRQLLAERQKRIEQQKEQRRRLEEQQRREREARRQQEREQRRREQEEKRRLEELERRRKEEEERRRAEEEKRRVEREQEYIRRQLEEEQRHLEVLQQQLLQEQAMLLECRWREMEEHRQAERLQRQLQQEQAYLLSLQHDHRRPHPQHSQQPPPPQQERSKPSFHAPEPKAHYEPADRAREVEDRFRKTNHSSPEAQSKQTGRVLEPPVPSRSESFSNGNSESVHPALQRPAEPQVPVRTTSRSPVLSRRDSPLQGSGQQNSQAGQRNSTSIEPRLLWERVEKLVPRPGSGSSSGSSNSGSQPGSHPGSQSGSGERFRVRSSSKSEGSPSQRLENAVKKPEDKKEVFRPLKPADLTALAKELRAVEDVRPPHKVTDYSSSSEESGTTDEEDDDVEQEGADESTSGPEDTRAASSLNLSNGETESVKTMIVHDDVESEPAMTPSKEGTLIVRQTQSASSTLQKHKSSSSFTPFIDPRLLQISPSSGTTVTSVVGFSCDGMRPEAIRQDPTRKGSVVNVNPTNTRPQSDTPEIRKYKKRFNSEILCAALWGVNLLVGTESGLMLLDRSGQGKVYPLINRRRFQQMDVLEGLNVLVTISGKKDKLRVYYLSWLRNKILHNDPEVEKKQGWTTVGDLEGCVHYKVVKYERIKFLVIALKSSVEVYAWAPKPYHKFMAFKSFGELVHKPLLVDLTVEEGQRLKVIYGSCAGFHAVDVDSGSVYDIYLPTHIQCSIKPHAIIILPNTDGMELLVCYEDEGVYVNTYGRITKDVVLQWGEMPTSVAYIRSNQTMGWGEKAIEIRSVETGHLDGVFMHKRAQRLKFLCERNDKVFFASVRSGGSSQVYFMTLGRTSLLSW

Mus musculus [14] = experiment: Anti-colitis activity against DSS-induced mouse assessed as high number in nuclear YAP-positive cells at 1 mg/kg, ip administrated daily for 8 days by IHC staining; type: functional, organism-based; conditions: Colon, time 8.0 day
Method in brief: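 Wild-type mice received oral DSS for 7 days with vehicle or 1 mg/kg daily. Colon sections were stained by IHC for YAP, BrdU and Ki67, and positive cells were quantified per animal. Means ± SD, n = 10, Student's t test.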

[15] = target: Ephrin type-A receptor 3 (Homo sapiens) (UniProt P29320); experiment: Inhibition of EPHA3 (unknown origin) assessed as remaining activity at 1 uM by Kinome scan method relative to control
[16] = target: Serine/threonine-protein kinase 32A (Homo sapiens) (UniProt Q8WU08); experiment: Inhibition of YANK1 (unknown origin) assessed as remaining activity at 1 uM by Kinome scan method relative to control
Sequence of Serine/threonine-protein kinase 32A (Homo sapiens) (Q8WU08 whole entry): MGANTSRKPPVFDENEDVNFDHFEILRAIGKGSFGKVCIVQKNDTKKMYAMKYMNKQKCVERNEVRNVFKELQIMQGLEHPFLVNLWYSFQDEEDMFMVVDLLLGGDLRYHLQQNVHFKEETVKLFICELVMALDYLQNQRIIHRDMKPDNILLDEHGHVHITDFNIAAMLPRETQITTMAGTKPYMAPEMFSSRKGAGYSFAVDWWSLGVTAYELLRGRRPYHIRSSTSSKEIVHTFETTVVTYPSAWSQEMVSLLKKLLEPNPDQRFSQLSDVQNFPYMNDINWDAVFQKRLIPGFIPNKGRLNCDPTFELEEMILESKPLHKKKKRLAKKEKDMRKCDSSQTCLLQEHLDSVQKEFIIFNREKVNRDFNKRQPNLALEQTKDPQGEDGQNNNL

[17] = test system: Mast/stem cell growth factor receptor Kit (Homo sapiens), P10721 [V559D,T670I]; experiment: Inhibition of KIT V559D/T670I mutant (unknown origin) assessed as remaining activity at 1 uM by Kinome scan method relative to control
[18] = test system: Epidermal growth factor receptor (Homo sapiens), P00533 [UNDEFINED MUTATION]; experiment: Inhibition of EGFR E746-A750del mutant (unknown origin) assessed as remaining activity at 1 uM by Kinome scan method relative to control
[19] = Inhibition of recombinant His-tagged full-length MST1 D109A mutant (unknown origin) expressing in Escherichia coli assessed as MOB1 phosphorylation level incubated for 15 min by immunoblot analysis; design: species or system Homo sapiens
[20] = target: Tyrosine-protein kinase CSK (Homo sapiens) (UniProt P41240); experiment: Inhibition of CSK (unknown origin) assessed as remaining activity at 1 uM by Kinome scan method relative to control; method in brief: as §2
Mus musculus [21] = experiment: Protection against human hepatocyte transplanted FRG mouse assessed as increase in human albumin level at 1 mg/kg, ip administrated once a day and measured within 6 weeks; type: functional, organism-based; conditions: Liver
[22] = target: Calcium/calmodulin-dependent protein kinase type II subunit delta (Homo sapiens) (UniProt Q13557); experiment: Inhibition of CAMK2D (unknown origin) assessed as remaining activity at 1 uM by Kinome scan method relative to control; method in brief: as §2
Sequence of Calcium/calmodulin-dependent protein kinase type II subunit delta (Homo sapiens) (Q13557 whole entry): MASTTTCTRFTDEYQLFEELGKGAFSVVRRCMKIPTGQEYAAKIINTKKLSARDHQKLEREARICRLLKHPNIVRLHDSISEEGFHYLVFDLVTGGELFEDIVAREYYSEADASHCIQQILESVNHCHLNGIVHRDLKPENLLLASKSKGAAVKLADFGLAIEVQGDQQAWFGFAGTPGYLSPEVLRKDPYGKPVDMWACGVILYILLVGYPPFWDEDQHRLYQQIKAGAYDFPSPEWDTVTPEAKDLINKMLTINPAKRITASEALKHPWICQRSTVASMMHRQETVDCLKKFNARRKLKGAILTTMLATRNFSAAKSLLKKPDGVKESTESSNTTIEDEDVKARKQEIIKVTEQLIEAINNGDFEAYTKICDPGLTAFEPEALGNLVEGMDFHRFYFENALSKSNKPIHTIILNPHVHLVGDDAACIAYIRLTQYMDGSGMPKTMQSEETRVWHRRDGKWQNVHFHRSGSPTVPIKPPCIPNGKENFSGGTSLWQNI

[23] = target: Serine/threonine-protein kinase Nek11 (Homo sapiens) (UniProt Q8NG66); experiment: Inhibition of NEK11 (unknown origin) assessed as remaining activity at 1 uM by Kinome scan method relative to control
[24] = target: Inhibitor of nuclear factor kappa-B kinase subunit epsilon (Homo sapiens) (UniProt Q14164); experiment: Inhibition of IKK-epsilon (unknown origin) assessed as remaining activity at 1 uM by Kinome scan method relative to control
Sequence of Inhibitor of nuclear factor kappa-B kinase subunit epsilon (Homo sapiens) (Q14164 whole entry): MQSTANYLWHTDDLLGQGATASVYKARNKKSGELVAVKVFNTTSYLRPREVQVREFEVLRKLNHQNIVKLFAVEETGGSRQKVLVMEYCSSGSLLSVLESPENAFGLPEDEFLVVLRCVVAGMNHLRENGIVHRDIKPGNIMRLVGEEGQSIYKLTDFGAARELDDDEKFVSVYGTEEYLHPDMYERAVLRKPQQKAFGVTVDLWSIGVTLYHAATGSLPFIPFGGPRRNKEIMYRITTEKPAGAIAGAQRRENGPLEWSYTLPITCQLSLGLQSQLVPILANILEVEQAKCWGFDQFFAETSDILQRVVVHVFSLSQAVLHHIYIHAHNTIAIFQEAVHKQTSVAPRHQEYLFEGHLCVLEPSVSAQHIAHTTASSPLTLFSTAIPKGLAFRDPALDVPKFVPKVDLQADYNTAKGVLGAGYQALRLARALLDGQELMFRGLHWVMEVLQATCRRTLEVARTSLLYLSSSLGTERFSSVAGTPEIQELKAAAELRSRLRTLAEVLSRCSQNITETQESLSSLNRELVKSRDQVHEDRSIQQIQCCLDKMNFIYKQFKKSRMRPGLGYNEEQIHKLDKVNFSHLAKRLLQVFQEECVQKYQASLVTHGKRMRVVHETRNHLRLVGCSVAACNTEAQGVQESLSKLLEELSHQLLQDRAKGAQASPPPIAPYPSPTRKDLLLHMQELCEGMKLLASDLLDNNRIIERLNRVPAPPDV

SMILES: CN1C(=O)c2sccc2N(C)c2nc(Nc3ccc(S(N)(=O)=O)cc3)ncc21
- Activity [1]: 84%
- Activity [2]: 94%
- Activity [3]: 58%
- Activity [4]: 100%
- Activity [5]: 79%
- Activity [6]: Non-Toxic
- Activity [7]: 90%
- IC50 [8]: 27.3 nM
- Activity [9]: 69%
- Activity [10]: 100%
- Activity [11]: 100%
- Activity [12]: 97%
- Activity [13]: 100%
- Activity (Mus musculus [14]): Active
- Activity [15]: 91%
- Activity [16]: 100%
- Activity [17]: 88%
- Activity [18]: 82%
- IC50 [19]: 753 nM
- Activity [20]: 100%
- Activity (Mus musculus [21]): Active
- Activity [22]: 100%
- Activity [23]: 100%
- Activity [24]: 86%
